# The source made the active and inactive calls. The rule behind the calls is not given here.
# What was measured:
# LNCaP [1] = assay: Cell cycle arrest in LNCaP cells by accumulation at G2/M phase at 50 nM after 72 hrs by PI staining; type: functional, cell-based; settings: Homo sapiens
# Procedure, shortened: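 Sub-confluent LNCaP (RPMI, 10% FBS, 37 °C, 5% CO2) exposed to 50 nM or ethanol vehicle (≤0.002%) for 72 h; harvested, fixed in ice-cold 70% ethanol ≥30 min at 4 °C; ~10^6 cells stained with PI (10 μg/mL) plus RNase A (100 μg/mL) 30 min in dark; FACS; % cells in G0/G1, S, G2/M, mean of three independent experiments ± SEM.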
# TRAMP-C2H [2] = assay: Growth inhibition of mouse C2H cells after 72 hrs by MTT assay; type: functional
# Procedure, shortened: (§1)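 Seeded overnight at C1A 2500, C2H 1500 or LNCaP 10,000 cells/well, then exposed to a range of concentrations or ethanol vehicle for 72 h. MTT added for 4 h, cells solubilized in 20% SDS/0.02 N HCl, absorbance read at 570 nm. Concentration for 50% growth inhibition (GI50) calculated. Replicate wells ± SD; ≥3 independent experiments.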
# LNCaP [3] = assay: Growth inhibition of human LNCaP cells after 72 hrs by MTT assay; type: functional; procedure, shortened: as §1
# LNCaP [4] = assay: Induction of late apoptosis in LNCaP cells at 50 nM after 72 hrs relative to control by V-PE/7-AAD staining; type: functional, cell-based; settings: Homo sapiens
# Procedure, shortened: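 Sub-confluent LNCaP treated 72 h with 50 nM or ethanol vehicle; trypsinized, washed twice in ice-cold PBS, stained with annexin V-PE and 7-AAD 15 min in dark, analysed by FACS; late stage scored as annexin V plus 7-AAD positive; mean fold increase ± SEM normalized to control (=1.0), ANOVA.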
# LNCaP [5] = assay: Growth inhibition of human LNCaP cells at 100 nM after 72 hrs by MTT assay; type: functional; procedure, shortened: as §1
# TRAMP-C1A = assay: Growth inhibition of mouse C1A cells after 72 hrs by MTT assay; type: functional; procedure, shortened: as §1
# LNCaP [6] = assay: Cell cycle arrest in LNCaP cells by accumulation at G1/S phase at 50 nM after 72 hrs by PI staining; type: functional, cell-based; settings: Homo sapiens
# Procedure, shortened: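 Sub-confluent LNCaP cells given vehicle (ethanol) or 50 nM for 72 h. Cells fixed in ice-cold 70% ethanol at 4 °C for ≥30 min, then stained with PI (10 μg/mL) plus RNase A (100 μg/mL) for 30 min in the dark. Phase distribution read by flow cytometry. Mean of three independent experiments ± SEM.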
# LNCaP [7] = assay: Inhibition of cyclin D1 expression in LNCaP cells at 50 nM after 72 hrs by Western blot analysis; type: functional, cell-based; settings: Homo sapiens
# Procedure, shortened: (§2)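 Sub-confluent LNCaP cells given 50 nM or ethanol vehicle for 72 h. Lysed in Triton X-100/SDS buffer with protease and phosphatase inhibitors, run on SDS-PAGE, blotted to PVDF, probed overnight at 4 °C, detected by HRP chemiluminescence. Bands quantified by densitometry, normalized to actin and expressed relative to control.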
# LNCaP [8] = assay: Increase in bax expression in LNCaP cells at 50 nM after 72 hrs by Western blot analysis; type: functional, cell-based; settings: Homo sapiens; procedure, shortened: as §2
# LNCaP [9] = assay: Increase in p21 expression in LNCaP cells at 50 nM after 72 hrs relative to control by Western blot analysis; type: functional, Homo sapiens; procedure, shortened: as §2
# LNCaP [10] = assay: Decrease in CDK4 expression in LNCaP cells at 50 nM after 72 hrs by Western blot analysis; type: functional, Homo sapiens; set-up: scale not given: the % may be the effect or the level left; procedure, shortened: as §2
# LNCaP [11] = assay: Increase in p27 expression in LNCaP cells at 50 nM after 72 hrs relative to control by Western blot analysis; type: functional, Homo sapiens; procedure, shortened: as §2
# LNCaP [12] = assay: Decrease in Cyclin E expression in LNCaP cells at 50 nM after 72 hrs by Western blot analysis; type: functional, cell-based; settings: Homo sapiens; procedure, shortened: as §2
# [13] = target: Cyclin-dependent kinase 2 (Homo sapiens) (UniProt P24941); assay: Inhibition of CDK2 kinase activity assessed as decrease in histone H1 phosphorylation in LNCaP cells at 50 nM after 72 hrs by Western blot analysis; type: functional, cell-based
# Procedure, shortened: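 LNCaP cells given 50 nM or vehicle for 72 h, lysed in NP40 buffer. Lysate (100 μg) immunoprecipitated overnight at 4 °C with cdk2 antibody on protein A/G beads. Beads incubated 30 min at 30 °C with 2 μg histone H1, 20 μM ATP and 5 μCi [γ-32P]ATP. Reaction resolved by SDS-PAGE and phospho-H1 detected by autoradiography, with cdk2 immunoblot alongside.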
# LNCaP [14] = assay: Increase in p53 expression in LNCaP cells at 50 nM after 72 hrs relative to control by Western blot analysis; type: functional, cell-based; settings: Homo sapiens; procedure, shortened: as §2
# LNCaP [15] = assay: Induction of early apoptosis in LNCaP cells at 50 nM after 72 hrs relative to control by V-PE/7-AAD staining; type: functional, Homo sapiens
# Procedure, shortened: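 Sub-confluent LNCaP cells given 50 nM or vehicle for 72 h, trypsinized, washed in cold PBS, stained with annexin V-PE and 7-AAD for 15 min in the dark, analysed by flow cytometry. Early apoptosis = annexin V-positive only. Reported as fold over control ± SEM; ANOVA.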
# LNCaP [16] = assay: Inhibition of CDK2 expression in LNCaP cells at 50 nM after 72 hrs by Western blot analysis; type: functional, cell-based; settings: Homo sapiens; procedure, shortened: as §2
# TRAMP-C2H [17] = assay: Inhibition of DNA synthesis in mouse C2H cells at 50 nM after 72 hrs by BrdU incorporation assay; type: functional; set-up: scale not given: the % may be the effect or the level left
# Procedure, shortened: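 Sub-confluent C2H cells given 50 nM or vehicle for 72 h, labelled with BrdU for 4 h, incorporation measured by colorimetric BrdU ELISA at 370 nm. Expressed as % of control ± SEM; ANOVA.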
# LNCaP [18] = assay: Decrease in Bcl2 expression in LNCaP cells at 50 nM after 72 hrs by Western blot analysis; type: functional, cell-based; settings: Homo sapiens; procedure, shortened: as §2
# LNCaP [19] = assay: Increase in CDK6 expression in LNCaP cells at 50 nM after 72 hrs by Western blot analysis; type: functional, cell-based; settings: Homo sapiens; procedure, shortened: as §2
# LNCaP [20] = assay: Inhibition of DNA synthesis in human LNCaP cells at 50 nM after 72 hrs by BrdU incorporation assay; type: functional; set-up: scale not given: the % may be the effect or the level left
# Procedure, shortened: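 LNCaP cells given 50 nM or vehicle for 72 h, pulsed 30 min with 100 μg/mL BrdU plus 1 μg/mL FdU. Cells fixed, DNA denatured with 2 N HCl, neutralized with borate pH 8.5, stained with anti-BrdU and Alexa 488 secondary plus PI, then read by flow cytometry. Normalized to control ± SEM; ANOVA.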
SMILES,GI50 (TRAMP-C2H [2]) [nM],GI50 (LNCaP [3]) [nM],inhibition at 0.1 µM (LNCaP [5]) [%],GI50 (TRAMP-C1A) [nM],Activity (LNCaP [6]),Activity (LNCaP [7]),Activity (LNCaP [8]),Activity (LNCaP [9]),Activity (LNCaP [10]) [%],Activity (LNCaP [11]),Activity (LNCaP [12]),Activity [13],Activity (LNCaP [14]),Activity (LNCaP [15]),Activity (LNCaP [16]),Activity (LNCaP [18]),Activity (LNCaP [19]),further results
COc1cccc2c1C(=O)c1c(O)c3c(c(O)c1C2=O)C[C@@](O)(C(=O)CO)C[C@@H]3O[C@H]1C[C@H](N)[C@H](O)[C@H](C)O1 [DOXORUBICIN],15.8,45.3,69,20.4,,,,,,,,,,,,,,Activity (LNCaP [1]): Active; Activity (LNCaP [4]): Active
CCOP(=O)(OCC)OCC(C[C@H]1O[C@@H]2O[C@@]3(C)CC[C@H]4[C@H](C)CC[C@@H]([C@H]1C)[C@@]24OO3)C[C@H]1O[C@@H]2O[C@@]3(C)CC[C@H]4[C@H](C)CC[C@@H]([C@H]1C)[C@@]24OO3 (stereo not given in full),39.4,36.3,,42.2,Active,Active,Active,9,10,6.5,Active,Active,inactive,4,Active,,,
C[C@H]1[C@@H](CC(CNc2ccccc2)C[C@H]2O[C@@H]3O[C@@]4(C)CC[C@H]5[C@H](C)CC[C@@H]([C@H]2C)[C@@]35OO4)O[C@@H]2O[C@@]3(C)CC[C@H]4[C@H](C)CC[C@@H]1[C@@]24OO3 (stereo not given in full),17,17.9,97,18,Active,Active,Active,9,10,6.5,Active,Active,inactive,4,Active,Active,Active,Activity (TRAMP-C2H [17]): >90%; Activity (LNCaP [20]): >90%
C[C@H]1[C@@H](CC(COP(=O)(Oc2ccccc2)Oc2ccccc2)C[C@H]2O[C@@H]3O[C@@]4(C)CC[C@H]5[C@H](C)CC[C@@H]([C@H]2C)[C@@]35OO4)O[C@@H]2O[C@@]3(C)CC[C@H]4[C@H](C)CC[C@@H]1[C@@]24OO3 (stereo not given in full),44.8,34.4,,31.9,Active,Active,Active,9,10,6.5,Active,Active,inactive,4,Active,Active,Active,
